≈ marks a conversion by molar mass, not a printed value.
Key:
[1] = physchem; conditions: buffer, pH 2.2
[2] = tested on: Human immunodeficiency virus 1; assay: Antiviral activity against HIV1 3B in MT4 cell line; format: functional, organism-based; conditions: Human immunodeficiency virus 1, 3B
In short: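 MT-4 cells infected with HIV-1 IIIB at moi 0.01 for 3 h, then ~1.5 × 10⁴ cells/well added to 5-fold serial drug dilutions (9 concentrations, triplicate) in culture medium; 37 °C for 5 days. Viability read by CellTiter-Glo chemiluminescence after 10 min lysis at room temperature; EC50 derived.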

[3] = biological target: Human immunodeficiency virus type 1 integrase (Human immunodeficiency virus 1, UniProt Q7ZJM1); assay: Inhibition of HIV1 integrase strand transfer activity
[4] = physchem; conditions: buffer, pH 7.3
[5] = tested on: MT4; assay: Cytotoxicity against human MT4 cells; format: functional

Human immunodeficiency virus type 1 integrase, sequence (Q7ZJM1 whole entry): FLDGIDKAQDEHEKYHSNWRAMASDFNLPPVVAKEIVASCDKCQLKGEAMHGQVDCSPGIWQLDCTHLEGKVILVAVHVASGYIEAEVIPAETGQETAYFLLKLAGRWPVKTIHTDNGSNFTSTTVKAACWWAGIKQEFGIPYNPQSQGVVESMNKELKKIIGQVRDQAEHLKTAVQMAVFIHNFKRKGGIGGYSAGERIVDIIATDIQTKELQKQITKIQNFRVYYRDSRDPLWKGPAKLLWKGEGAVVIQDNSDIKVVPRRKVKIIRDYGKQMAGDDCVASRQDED

SMILES	solubility [1] [µM]	EC50 [2] [nM]	IC50 [3] [nM]	solubility [4] [µM]	CC50 [5] [nM]
COc1c2c(c(O)c3ncccc13)C(=O)N(Cc1ccc(F)cc1)C2C (configuration not stated)	193 (≈ 68 µg/mL)	77	88	3 (≈ 1.06 µg/mL)	1600
COc1c2c(c(O)c3ncccc13)C(=O)N(Cc1ccc(F)cc1)C2O (configuration not stated)		256	36		9740
COc1c2c(c(O)c3ncccc13)C(=O)N(Cc1ccc(F)cc1)C2SCCC(=O)O (configuration not stated)		3400	295		24000
COc1c2c(c(O)c3ncccc13)C(=O)N(Cc1ccc(F)cc1)C2(C)C		1110	210		427
C=C1c2c(c(O)c3ncccc3c2OS(=O)(=O)N(C)C)C(=O)N1Cc1ccc(F)cc1	< 1	52	420	< 1	1650
COC(=O)CCSC1c2c(c(O)c3ncccc3c2OC)C(=O)N1Cc1ccc(F)cc1 (configuration not stated)		430	310		2800
COc1c2c(c(O)c3ncccc13)C(=O)N(Cc1ccc(F)cc1)C2			60		5100
O=C1c2c(c(O)c3ncccc3c2O)C(=O)N1Cc1ccc(F)cc1	< 1.4	7500	80	< 1.4	19000
COc1c2c(c(O)c3ncccc13)C(=O)N(Cc1ccc(F)cc1)C2SCCC(=O)N1CCNCC1 (configuration not stated)		685	59		5250
COc1c2c(c(O)c3ncccc13)C(=O)N(Cc1ccc(F)cc1)C21CC1	49 (≈ 17.9 µg/mL)	124	7	26 (≈ 9.47 µg/mL)	3300
COc1c2c(c(O)c3ncccc13)C(=O)N(Cc1ccc(F)cc1)C2OC (configuration not stated)		415	64		11400
CN(C)S(=O)(=O)Oc1c2c(c(O)c3ncccc13)C(=O)N(Cc1ccc(F)cc1)C2	7 (≈ 3.02 µg/mL)		255	< 2.3	1400
CN(C)S(=O)(=O)Oc1c2c(c(O)c3ncccc13)C(=O)N(Cc1ccc(F)cc1)C21CC1	11 (≈ 5.03 µg/mL)	443	357	2.1 (≈ 0.961 µg/mL)	14200
C=C1c2c(c(O)c3ncccc3c2OC)C(=O)N1Cc1ccc(F)cc1		375	150		6100
CC1c2c(c(O)c3ncccc3c2OS(=O)(=O)N(C)C)C(=O)N1Cc1ccc(F)cc1 (configuration not stated)	11 (≈ 4.9 µg/mL)	8	815	2 (≈ 0.891 µg/mL)	755
